RGS4 pot: RGS4 potentiators or activators, primary screen, cell-based, HEK293 M3R inducible RGS4, calcium flux. carbachol calcium flux Fluo4; active compounds read low. B-score at 10 µM. hit rate 0.92% among 310,000;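 active = B-score of the integrated calcium signal more than 4 SD below the library mean, with starting fluorescence not abnormally high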;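 note: negative B-score means reduced calcium response which marks RGS4 activation or potentiation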
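Also added: carbachol at ECmax as muscarinic agonist stimulus; Assay system: HEK293 cells with stable M3R and inducible RGS4; Timing: overnight RGS4 induction, 30 min dye load 37 °C, 20 min compound RT; Measured by: Fluo4-AM (2 µM) calcium-flux fluorescence, kinetic read.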
RGS4 block: RGS4 inhibitors, primary screen, cell-based, HEK293 M3R inducible RGS4, calcium flux | AID 463165, 2010 | hit rate 0.45% among 310,000 | Regulator of G-protein signaling 4 (Homo sapiens), P49798 | B-score at 10 µM | Fluo-4 calcium flux; active compounds read high; triggered by carbachol at its EC20;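 active = B-score, a plate-corrected calcium signal, over three deviations above library mean, with baseline fluorescence within five deviations of library mean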;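 note: RGS4 expression induced by doxycycline in cells with stable M3 receptor; B-score is computed from the integrated fluorescence ratio over baseline after carbachol; higher B-score means a larger calcium signal and so more RGS4 inhibition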
Target sequence (P49798 whole entry, looked up): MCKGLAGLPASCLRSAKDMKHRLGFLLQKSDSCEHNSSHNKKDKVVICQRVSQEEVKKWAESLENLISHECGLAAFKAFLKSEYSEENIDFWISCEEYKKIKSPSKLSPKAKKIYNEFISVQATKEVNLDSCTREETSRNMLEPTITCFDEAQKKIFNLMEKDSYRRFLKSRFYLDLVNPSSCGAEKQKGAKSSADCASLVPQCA
MrgX1 agonist: agonists of human MrgX1 receptor, primary screen, HEK293 cells, Fluo-4 calcium flux | Fluo-4 calcium fluorescence, agonist mode; active compounds read high | Mas-related G-protein coupled receptor member X1 (Homo sapiens), Q96LB2 | hit rate 0.44% among 310,000 | AID 588627, 2011 | B-score at 10 µM;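 active = calcium response B-score plate-corrected fluorescence ratio at least 3 library SD, with starting fluorescence B-score inside 5 SD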
Target sequence (Q96LB2 whole entry, looked up): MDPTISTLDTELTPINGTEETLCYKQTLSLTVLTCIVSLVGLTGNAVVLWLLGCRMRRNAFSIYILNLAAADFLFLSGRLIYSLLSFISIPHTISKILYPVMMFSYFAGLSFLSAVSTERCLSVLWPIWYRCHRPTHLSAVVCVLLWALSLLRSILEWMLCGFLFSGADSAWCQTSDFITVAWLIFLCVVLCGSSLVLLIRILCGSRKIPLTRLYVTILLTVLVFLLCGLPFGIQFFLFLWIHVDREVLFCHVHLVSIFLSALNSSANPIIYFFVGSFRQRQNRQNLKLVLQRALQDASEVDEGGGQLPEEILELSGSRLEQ
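System – MrgX1-expressing HEK293 cells · Incubation – cells plated overnight, dye loaded 0.5 h 37 °C, 0.5 h room temperature · Technique – kinetic Fluo-4 NW fluorescence of intracellular calcium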
MrgX1 allo act: positive allosteric modulators of MrgX1, primary screen, HEK293 cells, Fluo-4 calcium flux; FDSS; active compounds read high; B-score at 10 µM; hit rate 0.63% among 310,000;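 active = plate-corrected calcium response at least 3 library SD above typical, normal starting fluorescence, not activating the receptor alone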;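 note: compound read alongside a low EC10 to EC30 dose of BAM8-22 agonist; peak minus trough fluorescence over baseline measured at the second addition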
KCC2 mod: KCC2 cotransporter modulators, thallium flux, primary screen, cell-based, HEK293 KCC2, FluoZin-2 fluorescence, MLSMR | Solute carrier family 12 member 5 (Homo sapiens), Q9H2X9 | KCC2 cells, thallium flux FluoZin-2 fluorescence | B-score of Tl+ flux slope (higher = more flux/activation; lower = inhibition) at 10 µM | hit rate 2.2% among 190,000;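 active = thallium flux slope and its plate-corrected score both differing from the plate sample mean at a set confidence after two filtering rounds, in either direction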;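 note: slope of fluorescence scaled to starting intensity during 10 to 20 s after thallium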
MrgX1 antagonist: antagonists of human MrgX1 receptor, primary screen, HEK293 cells, Fluo-4 calcium flux | BAM8-22 antagonism; active compounds read low | hit rate 1.3% among 310,000 | AID 588676, 2011 | Mas-related G-protein coupled receptor member X1 (Homo sapiens), Q96LB2 | B-score at 10 µM;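 active = calcium-response B-score plate-corrected more than 3 library SD below zero, starting fluorescence within 5 deviations, no agonist response on first addition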;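 note: peak minus trough fluorescence over baseline after final BAM8-22 challenge near maximal dose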
An asterisk follows results filed as active. Sampled rows, rich in hits. Any-hit rate of the full collection: about 4.7%.

Screening COc1ccc(OCC(=O)NNC(=S)NC(=O)C2CCCCC2)cc1 returned RGS4 pot inactive, RGS4 block inactive, MrgX1 agonist 50*, MrgX1 allo act inactive and MrgX1 antagonist inactive.
For CC(C)(C)c1ccc(C(=O)N2CCCC2c2cccs2)cc1 (centres undefined) the results were RGS4 pot inactive, RGS4 block inactive, MrgX1 agonist inactive, MrgX1 allo act inactive and MrgX1 antagonist inactive.
CCOC(=O)c1cnc2c(cnn2C)c1Oc1ccc(OC)cc1 was read as RGS4 pot inactive, RGS4 block inactive, MrgX1 agonist inactive, MrgX1 allo act inactive, KCC2 mod -0.38 and MrgX1 antagonist inactive.
CCNC(=S)NNC(=O)c1csc2c1CCCC2 was read as RGS4 pot inactive, RGS4 block inactive, MrgX1 agonist inactive, MrgX1 allo act inactive, KCC2 mod -0.34 and MrgX1 antagonist inactive.
Cc1ccc2[nH]c(=O)c(CN(Cc3cccs3)Cc3nnnn3Cc3ccccc3)cc2c1 was read as RGS4 pot inactive, RGS4 block inactive, MrgX1 agonist inactive, MrgX1 allo act inactive, KCC2 mod -1.2 and MrgX1 antagonist inactive.
For Cc1ccc(N(C)C(=O)c2cc(S(=O)(=O)N3CCCC3)cn2C)cc1 the results were RGS4 pot inactive, RGS4 block inactive, MrgX1 agonist inactive, MrgX1 allo act inactive and MrgX1 antagonist inactive.
For c1ccc(CCNc2ncnc3nc[nH]c23)cc1 the results were RGS4 pot inactive, RGS4 block inactive, MrgX1 agonist inactive, MrgX1 allo act inactive, KCC2 mod 0.54 and MrgX1 antagonist inactive.
Screening CCC(=O)Nc1nc2ccccc2n1CCN1CCOCC1 returned RGS4 pot inactive, RGS4 block inactive, MrgX1 agonist inactive, MrgX1 allo act inactive and MrgX1 antagonist inactive.
Screening CC(/C=N/NC(=O)c1ccc(Cn2cc([N+](=O)[O-])cn2)o1)=C\c1ccccc1 returned RGS4 pot inactive, RGS4 block inactive, MrgX1 agonist inactive, MrgX1 allo act inactive and MrgX1 antagonist -5.4*.
Screening Cc1ccc(S(=O)(=O)N2[C@@H](c3ccccc3)C(C(=O)O)=CC[C@H]2c2ccc3c(c2)OCO3)cc1 returned MrgX1 agonist inactive, MrgX1 allo act 10* and MrgX1 antagonist inactive.
NC(=O)SCC(=O)Nc1ccc(Cl)cc1 was read as RGS4 pot inactive, RGS4 block inactive, MrgX1 agonist inactive, MrgX1 allo act inactive, KCC2 mod 0.8 and MrgX1 antagonist inactive.
For c1ccc(SSc2ccccn2)nc1 the results were RGS4 pot inactive, RGS4 block inactive, MrgX1 agonist 32*, MrgX1 allo act inactive and MrgX1 antagonist inactive.
For O=C(NC1CCCC1)c1cc(COc2ccc3ncccc3c2)on1 the results were RGS4 pot inactive, RGS4 block inactive, MrgX1 agonist inactive, MrgX1 allo act inactive, KCC2 mod 0.39 and MrgX1 antagonist inactive.
For COc1ccc(C(=O)NNC(=S)NC(=O)c2ccc(Cl)cc2)cc1 the results were RGS4 pot -8*, RGS4 block inactive, MrgX1 agonist 122*, MrgX1 allo act inactive and MrgX1 antagonist inactive.
O=C(Nc1ccccc1C(F)(F)F)C1CCN(C(=O)Cc2ccccc2)CC1 was read as RGS4 pot inactive, RGS4 block inactive, MrgX1 agonist inactive, MrgX1 allo act inactive and MrgX1 antagonist inactive.
For CCOC(=O)c1ccc(-c2ccc(C3Nc4ccccc4C(=O)N3O)o2)cc1 (centres undefined) the results were RGS4 pot inactive, RGS4 block inactive, MrgX1 agonist inactive, MrgX1 allo act inactive, KCC2 mod 7.1* and MrgX1 antagonist inactive.
C/C(=N\NC(=O)c1cc(-c2cccc(OC(C)C)c2)nc2ccccc12)c1cccnc1 was read as RGS4 pot -9*, RGS4 block inactive, MrgX1 agonist inactive, MrgX1 allo act inactive and MrgX1 antagonist inactive.
`Cc1cc(N/N=C\c2ccccc2)nc(-c2ccccc2O)n1` gave RGS4 pot -7.6*, RGS4 block inactive, MrgX1 agonist inactive, MrgX1 allo act inactive, KCC2 mod 0.6 and MrgX1 antagonist inactive.
`COc1ccc(N2CCN(Cc3nc4scc(-c5cccs5)c4c(=O)[nH]3)CC2)cc1` gave RGS4 pot inactive, RGS4 block inactive, MrgX1 agonist inactive, MrgX1 allo act inactive, KCC2 mod -0.43 and MrgX1 antagonist inactive.
`CC(=O)Nc1cccc(NC(=S)Nc2cccc(Cl)c2Cl)c1` gave RGS4 pot inactive, RGS4 block inactive, MrgX1 agonist inactive, MrgX1 allo act inactive, KCC2 mod 0.55 and MrgX1 antagonist inactive.
Screening CCOC(=O)c1sc(NC(=O)CSc2nc3c(cc2C#N)CCC3)c(C#N)c1C returned KCC2 mod -2.2.
`CCN(CC)c1ccc(S(=O)(=O)N2CCOCC2)cc1NC(=O)COC(=O)/C=C/c1ccc(C)o1` gave RGS4 pot -9.6*, RGS4 block inactive, MrgX1 agonist inactive, MrgX1 allo act inactive and MrgX1 antagonist inactive.
CSc1ncc(C(=O)Nc2cccnc2)c(C(F)(F)F)n1 was read as RGS4 pot inactive, RGS4 block inactive, MrgX1 agonist inactive, MrgX1 allo act inactive and MrgX1 antagonist inactive.
For CC(C)C[C@H](NC(=O)c1[nH]cnc1C(=O)Nc1ccc(CNC(=O)OC(C)(C)C)cc1)C(=O)OC(C)(C)C the results were RGS4 pot -7*, RGS4 block inactive, MrgX1 agonist inactive, MrgX1 allo act inactive, KCC2 mod 0.63 and MrgX1 antagonist inactive.
`Cc1c(NC(=O)c2noc3c2CCc2ccccc2-3)c(=O)n(-c2ccccc2)n1C` gave RGS4 pot inactive, RGS4 block inactive, MrgX1 agonist inactive, MrgX1 allo act inactive, KCC2 mod -3.3* and MrgX1 antagonist inactive.
For Cc1cccc(-c2noc(-c3ccc4c(c3)OCO4)n2)c1 the results were RGS4 pot inactive, RGS4 block inactive, MrgX1 agonist inactive, MrgX1 allo act inactive, KCC2 mod -1.5 and MrgX1 antagonist inactive.
`COc1ccc(C(CNC(=O)C(=O)NC2CCCC2)N2CCN(C)CC2)cc1` (centres undefined) gave RGS4 pot inactive, RGS4 block inactive, MrgX1 agonist inactive, MrgX1 allo act inactive and MrgX1 antagonist inactive.
